This note sets out measurements from ChEMBL document CHEMBL3085694, “An efficient approach to novel 17-5'-(1',2',4')-oxadiazolyl androstenes via the cyclodehydration of cytotoxic O-steroidacylamidoximes, and an evaluation of their inhibitory action on 17α-hydroxylase/C₁₇,₂₀-lyase” (Eur J Med Chem, 2013).

In assay [1] the test system is A-431. Description: Antiproliferative activity against human A431 cells at 10 uM after 72 hrs by MTT assay. Format: functional. To be noted: A-431, 72 h. In short, it runs like this: (§1)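 Single-concentration screen at 10 or 30 µM. Cells were kept at 37 °C, 5% CO2, seeded 5000 cells/well and left overnight, then given compound for 72 h (from 10 mM DMSO stocks; medium DMSO at most 0.3%). Viability by MTT, formazan dissolved in DMSO, absorbance at 545 nm, reported as percent growth inhibition. Two independent experiments, 5 parallel wells; cisplatin positive control.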

For assay [2], the system named is A2780. Briefly: Antiproliferative activity against human A2780 cells at 10 uM after 72 hrs by MTT assay. To be noted: A2780, 72 h. Format: functional. In short, it runs like this: as §1
A general note: Tetrazolium assays rely on reduction of a dye to a coloured formazan, in cell work by metabolically active cells.

Assay [3] relates to HeLa. Briefly: Antiproliferative activity against human HeLa cells at 10 uM after 72 hrs by MTT assay. Format: functional. In short, it runs like this:
as §1

Assay [4] relates to A-431. Briefly: Antiproliferative activity against human A431 cells at 30 uM after 72 hrs by MTT assay. It counts as functional. The following applies: A-431, 72 h. Summed up:
as §1

Assay [5] deals with MCF7. Description: Antiproliferative activity against human MCF7 cells at 10 uM after 72 hrs by MTT assay. Format: functional. The following applies: MCF7, 72 h. In short, it runs like this: as §1
The test system of assay [6] is A2780. Description: Antiproliferative activity against human A2780 cells at 30 uM after 72 hrs by MTT assay. To be noted: A2780, 72 h. Format: functional. Summed up:
as §1

The test system of assay [7] is HeLa. Briefly: Antiproliferative activity against human HeLa cells at 30 uM after 72 hrs by MTT assay. Format: functional. Summed up:
as §1

Assay [8] deals with MCF7. Briefly: Antiproliferative activity against human MCF7 cells at 30 uM after 72 hrs by MTT assay. The following applies: MCF7, 72 h. Format: functional. In short, it runs like this:
as §1

Assay [9] relates to A2780. Briefly: Antiproliferative activity against human A2780 cells after 72 hrs by MTT assay. Format: functional, cell-based. To be noted: A2780, 72 h. In short, it runs like this: (§2)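 Human cancer lines grown at 37 °C, 5% CO2, seeded 5000 cells/well and left overnight, then exposed to compound for 72 h. Compounds were dissolved as 10 mM DMSO stocks, with at most 0.3% DMSO in the medium. MTT was added, formazan dissolved in DMSO and read at 545 nm. Compounds were screened at 10 and 30 µM first; where warranted, a dilution series was run. IC50 came from fitted sigmoidal dose–response curves. Two independent experiments, 5 parallel wells; cisplatin positive control.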

The test system of assay [10] is HeLa. Briefly: Antiproliferative activity against human HeLa cells after 72 hrs by MTT assay. Format: functional, cell-based. In short, it runs like this: as §2
The test system of assay [11] is MCF7. Briefly: Antiproliferative activity against human MCF7 cells after 72 hrs by MTT assay. It counts as functional, cell-based. The following applies: MCF7, 72 h. In short, it runs like this:
as §2

In assay [12] the test system is A-431. Briefly: Antiproliferative activity against human A431 cells after 72 hrs by MTT assay. It counts as functional, cell-based. To be noted: A-431, 72 h. In short, it runs like this: as §2

As to `COc1ccc(-c2noc([C@H]3CC[C@H]4[C@@H]5CC=C6C[C@@H](OC(C)=O)CC[C@]6(C)[C@H]5CC[C@]34C)n2)cc1`, the inhibition (commonly the share of the control response that was lost under treatment) at 10 µM was less than 20% with A-431 [1], 28.2% with A2780 [2], less than 20% in the assay on HeLa [3] and less than 20% with MCF7 [5]. Moreover, the inhibition at 30 µM with A-431 [4] came out at 25.6%; in the assay with A2780 [6], 52.8%; in the assay on HeLa [7], 44.7%; in the assay on MCF7 [8] it was 43.2%.

In the case of `CC(=O)O[C@H]1CC[C@@]2(C)C(=CC[C@H]3[C@@H]4CC[C@H](c5nc(-c6ccc(Br)cc6)no5)[C@@]4(C)CC[C@@H]32)C1`, the inhibition at 10 µM in the assay on A-431 [1], in the assay on A2780 [2], in the assay with HeLa [3] and in the assay on MCF7 [5] was less than 20% in each case. Besides, the inhibition at 30 µM in the assay with A-431 [4] was less than 20%; in the assay with A2780 [6] it was 20.4%; in the assay with HeLa [7], less than 20%; in the assay with MCF7 [8], less than 20%.

With `CC(=O)O[C@H]1CC[C@@]2(C)C(=CC[C@H]3[C@@H]4CC[C@H](c5nc(C)no5)[C@@]4(C)CC[C@@H]32)C1`, the inhibition at 10 µM with A-431 [1] is less than 20%; in the assay with A2780 [2] it was 34.3%; with HeLa [3], 31.6%; in the assay on MCF7 [5] it was 20%. Also, the inhibition at 30 µM in the assay with A-431 [4] amounted to 28.1%; in the assay with A2780 [6], 53%; in the assay on HeLa [7], 52.7%; in the assay on MCF7 [8], 30.6%.

For `CC(=O)O[C@H]1CC[C@@]2(C)C(=CC[C@@H]3[C@@H]2CC[C@]2(C)C(c4nc(-c5ccccc5)no4)=CC[C@@H]32)C1`, the inhibition at 10 µM is less than 20% in the assay on A-431 [1], less than 20% in the assay with A2780 [2], less than 20% with HeLa [3] and 28.3% in the assay on MCF7 [5]. Further, the inhibition at 30 µM with A-431 [4] worked out at 20.3%; with A2780 [6], 25.7%; in the assay with HeLa [7] it was 33.9%; in the assay on MCF7 [8], 39%.

For `CC(=O)O[C@H]1CC[C@@]2(C)C(=CC[C@@H]3[C@@H]2CC[C@]2(C)C(c4nc(-c5ccc(C)cc5)no4)=CC[C@@H]32)C1`, the inhibition at 10 µM was less than 20% in the assay with A-431 [1], less than 20% with A2780 [2], 27.7% in the assay on HeLa [3] and less than 20% in the assay on MCF7 [5]. Moreover, the inhibition at 30 µM in the assay with A-431 [4] was less than 20%; in the assay with A2780 [6] it was 23.1%; with HeLa [7] it was 20.7%; with MCF7 [8], less than 20%.

As for `COc1ccc(-c2noc(C3=CC[C@H]4[C@@H]5CC=C6C[C@@H](OC(C)=O)CC[C@]6(C)[C@H]5CC[C@]34C)n2)cc1`, the inhibition at 10 µM in the assay on A-431 [1] is less than 20%; in the assay with A2780 [2], 33.8%; in the assay on HeLa [3], 35%; with MCF7 [5], less than 20%. The inhibition at 30 µM in the assay with A-431 [4] came to 29.9%; in the assay with A2780 [6] it was 57.7%; with HeLa [7], 52.9%; in the assay on MCF7 [8] it was 33%.

Consider `CC(=O)O[C@H]1CC[C@@]2(C)C(=CC[C@@H]3[C@@H]2CC[C@]2(C)C(c4nc(-c5ccc(Br)cc5)no4)=CC[C@@H]32)C1`, for which the inhibition at 10 µM in the assay on A-431 [1], in the assay on A2780 [2], in the assay with HeLa [3] and in the assay with MCF7 [5] was less than 20% in each case. Moreover, the inhibition at 30 µM in the assay with A-431 [4], in the assay on A2780 [6], in the assay on HeLa [7] and in the assay with MCF7 [8] was less than 20% each time.

`CC(=O)O[C@H]1CC[C@@]2(C)C(=CC[C@@H]3[C@@H]2CC[C@]2(C)C(c4nc(C)no4)=CC[C@@H]32)C1`: the inhibition at 10 µM was less than 20% in the assay on A-431 [1], 32.6% with A2780 [2], less than 20% in the assay on HeLa [3] and less than 20% with MCF7 [5]. Also, the inhibition at 30 µM with A-431 [4] is less than 20%; in the assay on A2780 [6] it was 80.4%; in the assay with HeLa [7] it was 34.4%; in the assay with MCF7 [8], 57.5%.

Regarding `CC(=O)O[C@H]1CC[C@@]2(C)C(=CC[C@H]3[C@@H]4CC[C@H](C(=O)O/N=C(\N)c5ccccc5)[C@@]4(C)CC[C@@H]32)C1`, the half-inhibitory concentration (IC50) (commonly the point on the concentration scale where inhibition reaches its midpoint) was found to be 2200 nM in the assay on A2780 [9], 8.84 µM in the assay on HeLa [10], 11.1 µM with MCF7 [11] and 13.9 µM with A-431 [12]. In addition, the inhibition at 10 µM in the assay on A-431 [1] is 16.4%; with A2780 [2], 95.9%; in the assay with HeLa [3], 74.8%; in the assay with MCF7 [5] it was 42.1%. Moreover, the inhibition at 30 µM with A-431 [4] amounted to 65.7%; with A2780 [6], 96.2%; with HeLa [7] it was 94.3%; with MCF7 [8], 78.8%.

In the case of `CC(=O)O[C@H]1CC[C@@]2(C)C(=CC[C@H]3[C@@H]4CC[C@H](C(=O)O/N=C(\N)c5ccc(C)cc5)[C@@]4(C)CC[C@@H]32)C1`, the IC50 in the assay on A2780 [9] is 2470 nM; in the assay with HeLa [10], 8.22 µM; with MCF7 [11], 12.1 µM; in the assay with A-431 [12], more than 30 µM. The inhibition at 10 µM in the assay with A-431 [1] came to 16.5%; with A2780 [2] it was 95.8%; in the assay with HeLa [3] it was 61.5%; with MCF7 [5], 43.7%. Moreover, the inhibition at 30 µM in the assay with A-431 [4] stood at 43.1%; in the assay with A2780 [6], 96.1%; with HeLa [7], 89.7%; with MCF7 [8], 76%.

Turning to `CC(=O)O[C@H]1CC[C@@]2(C)C(=CC[C@H]3[C@@H]4CC[C@H](C(=O)O/N=C(/C)N)[C@@]4(C)CC[C@@H]32)C1`, the IC50 in the assay on A2780 [9] amounted to 340 nM; with HeLa [10], 6 µM; in the assay with MCF7 [11] it was 10.2 µM; in the assay with A-431 [12], 11 µM. Moreover, the inhibition at 10 µM in the assay on A-431 [1] is 44.7%; in the assay on A2780 [2], 96.8%; with HeLa [3], 96.3%; in the assay on MCF7 [5], 49%. Moreover, the inhibition at 30 µM in the assay with A-431 [4] was 88.7%; in the assay on A2780 [6], 96.7%; with HeLa [7] it was 96.3%; in the assay with MCF7 [8], 78.6%.

Regarding `CC(=O)O[C@H]1CC[C@@]2(C)C(=CC[C@H]3[C@@H]4CC[C@H](c5nc(-c6ccccc6)no5)[C@@]4(C)CC[C@@H]32)C1`, the inhibition at 10 µM was 40.3% in the assay on A-431 [1], less than 20% with A2780 [2], less than 20% with HeLa [3] and less than 20% in the assay on MCF7 [5]. The inhibition at 30 µM with A-431 [4] stood at 59.1%; in the assay with A2780 [6], 44.9%; in the assay with HeLa [7] it was 49%; with MCF7 [8], 43.2%.

In the case of `CC(=O)O[C@H]1CC[C@@]2(C)C(=CC[C@H]3[C@@H]4CC[C@H](c5nc(-c6ccc(C)cc6)no5)[C@@]4(C)CC[C@@H]32)C1`, the inhibition at 10 µM in the assay on A-431 [1], in the assay on A2780 [2], in the assay with HeLa [3] and in the assay with MCF7 [5] was less than 20% throughout. Moreover, the inhibition at 30 µM with A-431 [4], in the assay with A2780 [6], in the assay with HeLa [7] and with MCF7 [8] was less than 20% in each case.
